Series [1] deals with Onchocerca ochengi. Nature of the series: (§1) WHO-TDR: Onchocerciasis. The series is classed as functional. The arrangement: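 at 12.5 µM on microfilariae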. In outline: (§2)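 Following previously published standard procedures, with reference drugs as positive controls, a diverse Life Chemicals library was tested on whole Onchocerca ochengi or Onchocerca lienalis microfilariae. The library held 10,000 compounds filtered for drug-likeness and reactive groups. Activity is recorded both as percent inhibition and as IC50.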

Another series relates to Plasmodium falciparum K1. Briefly: WHO-TDR: Malaria. The format is functional, organism-based, Homo sapiens. Conditions: Erythrocyte. In outline:
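Antiplasmodial potency, expressed as IC50, was measured in a whole-organism assay on intra-erythrocytic Plasmodium falciparum K1 in human red blood cells. The screened library held 10,000 diverse compounds from Life Chemicals.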

For series [2], the system named is Trypanosoma brucei brucei. Briefly: WHO-TDR: Human African Trypanosomiasis (HAT). The series is classed as functional, organism-based. As to conditions: Squib-427. Put shortly:
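Antiparasitic potency is reported as IC50. The screen covered 10,000 compounds from a diverse Life Chemicals library, filtered for drug-likeness and reactive groups, tested on whole bloodstream-form Trypanosoma brucei of the Squib 427 strain.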

Series [3] is described as follows: WHO-TDR: Cytotoxicity. The format is toxicity, cell-based. Conditions: human, MRC5 cells.
The subject of a further series is Schistosoma mansoni. Nature of the series: WHO-TDR: Schistosomiasis. The format is functional. The arrangement: concentration or dose not given beside the values. In outline:
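Activity appears as percent inhibition and as IC50. The underlying screen tested a diverse library of 10,000 compounds, supplied by Life Chemicals, on whole larval and/or adult worms of the Puerto Rican strain of Schistosoma mansoni.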

In series [4] the test system is Onchocerca ochengi. Described as §1. The format is functional. The arrangement: concentration or dose not given beside the values. Put shortly: as §2
The source holds these as a separate data set.

Another series deals with Trypanosoma cruzi. Nature of the series: WHO-TDR: Chagas disease. As to conditions: MRC5. The series is classed as functional, organism-based, Homo sapiens. In outline: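 Following previously published standard procedures, with a reference drug as positive control, a whole-organism assay was run on Trypanosoma cruzi Tulahuen CL2 beta-galactosidase strain amastigotes inside MRC-5SV2 human lung fibroblast host cells. The 10,000 compounds tested formed a diverse Life Chemicals library filtered for drug-likeness and reactive groups. Results are expressed as IC50 for antiparasitic potency.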

The next series relates to Leishmania infantum. Briefly: WHO-TDR: Leishmaniasis. As to conditions: Macrophage. The format is functional, organism-based, Mus musculus. Put shortly:
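Antiparasitic potency, reported as IC50, was measured against intracellular Leishmania infantum amastigotes. The parasite strain was MHOM/MA(BE)/67, and murine peritoneal macrophages served as host cells for the screen of a 10,000-compound diverse library from Life Chemicals.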

Values after ≈ are worked out from the molar mass of the structure shown. Some results are limits rather than exact numbers.

In general, % Inhibition refers to the percentage by which the read-out fell short of the control. Usually IC50 stands for the concentration that gives 50% inhibition.

`CCN(CC)CCN(C(=O)Cc1ccc2c(c1)OCO2)c1nc2c(C)cc(C)cc2s1`: the “% Inhibition” value with Onchocerca ochengi [1], with Schistosoma mansoni and in the series on Onchocerca ochengi [4] was 0% each time. Moreover, the IC50 in the series on Plasmodium falciparum K1 came to 4.32 µg/mL (≈ 9.83 µM); in series [2], 0.452 µg/mL (≈ 1.03 µM); in series [3], 11.2 µg/mL (≈ 25.4 µM); in the series with Trypanosoma cruzi, 4.58 µg/mL (≈ 10.4 µM); with Leishmania infantum it was 7.4 µg/mL (≈ 16.8 µM).
With `CC1CCN(C(C)CNC(=O)Nc2cccc(Cl)c2)CC1` (configuration not stated), the “% Inhibition” value in the series on Onchocerca ochengi [1] came out at 0%; with Schistosoma mansoni it was 0%; in the series with Onchocerca ochengi [4], 50%. Besides, the IC50 is 1.01 µg/mL (≈ 3.26 µM) with Plasmodium falciparum K1; 0.301 µg/mL (≈ 0.971 µM) in series [2]; more than 9.29 µg/mL in series [3]; more than 9.29 µg/mL in the series with Trypanosoma cruzi; 4.81 µg/mL (≈ 15.5 µM) in the series with Leishmania infantum.
Regarding `O=C(Nc1nnc(-c2ccno2)o1)c1nc2ccccc2s1`, the “% Inhibition” value in the series on Onchocerca ochengi [1] is 0%; in the series on Schistosoma mansoni, 0%; in the series on Onchocerca ochengi [4], 100%. The IC50 in the series with Plasmodium falciparum K1 was 6.88 µg/mL (≈ 22 µM); in series [2], more than 9.4 µg/mL; in series [3] it was more than 9.4 µg/mL; with Trypanosoma cruzi it was more than 9.4 µg/mL; with Leishmania infantum, more than 9.4 µg/mL.
Consider `O=C(Nc1onc2c1CCCC2)c1cccc(Oc2ccccc2)c1`, for which the “% Inhibition” value in the series with Onchocerca ochengi [1] was 0%; with Schistosoma mansoni it was 0%; with Onchocerca ochengi [4], 100%. Also, the 50% inhibitory concentration (IC50) was 8.46 µg/mL (≈ 25.3 µM) in the series with Plasmodium falciparum K1; 3.25 µg/mL (≈ 9.71 µM) in series [2]; more than 10 µg/mL in series [3]; 4.23 µg/mL (≈ 12.7 µM) in the series on Trypanosoma cruzi; more than 10 µg/mL in the series with Leishmania infantum.
`NC(=O)c1cc(-c2ccccc2)sc1NC(=O)Cc1ccc2c(c1)OCO2`: the “% Inhibition” value with Onchocerca ochengi [1] was found to be 0%; in the series on Schistosoma mansoni, 0%; in the series with Onchocerca ochengi [4], 100%. Further, the IC50 was 5.1 µg/mL (≈ 13.4 µM) in the series on Plasmodium falciparum K1; 3.65 µg/mL (≈ 9.6 µM) in series [2]; more than 11.4 µg/mL in series [3]; more than 11.4 µg/mL in the series on Trypanosoma cruzi; more than 11.4 µg/mL with Leishmania infantum.
With `Cc1cc(NC(=O)COc2ccc(Cl)cc2)n(-c2nc(C)c(C)c(=O)[nH]2)n1`, the “% Inhibition” value with Onchocerca ochengi [1] is listed as 0%; in the series with Schistosoma mansoni it was 0%; in the series on Onchocerca ochengi [4], 50%. Besides, the IC50 in the series on Plasmodium falciparum K1 is 2.07 µg/mL (≈ 5.33 µM); in series [2] it was 0.377 µg/mL (≈ 0.971 µM); in series [3] it was 0.338 µg/mL (≈ 0.872 µM); in the series on Trypanosoma cruzi, 0.359 µg/mL (≈ 0.926 µM); with Leishmania infantum, more than 11.6 µg/mL.
Turning to `CC(C)c1cc(C(=O)NCC2CCCO2)nn1-c1nc2ccccc2s1` (configuration not stated), the “% Inhibition” value in the series on Onchocerca ochengi [1] was determined as 0%; in the series with Schistosoma mansoni it was 0%; in the series with Onchocerca ochengi [4], 100%. Besides, the IC50 (with Plasmodium falciparum K1; in series [2]; in series [3]; in the series on Trypanosoma cruzi; in the series with Leishmania infantum) was more than 11.1 µg/mL in each case.
`CCc1cc(=O)[nH]c(-n2nc(C)cc2NC(=O)Cc2cccs2)n1`: the “% Inhibition” value is 0% with Onchocerca ochengi [1], 0% in the series on Schistosoma mansoni and 100% in the series on Onchocerca ochengi [4]. Also, the IC50 was 0.493 µg/mL (≈ 1.44 µM) with Plasmodium falciparum K1; 0.338 µg/mL (≈ 0.983 µM) in series [2]; 0.293 µg/mL (≈ 0.853 µM) in series [3]; 0.276 µg/mL (≈ 0.804 µM) with Trypanosoma cruzi; more than 10.3 µg/mL in the series with Leishmania infantum.
In the case of `O=C(CC1CCCCN1S(=O)(=O)c1ccc(Cl)cc1)NCCC1=CCCCC1` (configuration not stated), the “% Inhibition” value with Onchocerca ochengi [1], with Schistosoma mansoni and in the series on Onchocerca ochengi [4] was 0% in each case. Moreover, the IC50 in the series with Plasmodium falciparum K1 was more than 12.7 µg/mL; in series [2] it was 4.23 µg/mL (≈ 9.95 µM); in series [3] it was 12.7 µg/mL (≈ 30 µM); with Trypanosoma cruzi, 0.517 µg/mL (≈ 1.22 µM); with Leishmania infantum, 6.6 µg/mL (≈ 15.5 µM).
Turning to `CC1CCN(C(C)CNC(=O)Nc2ccc(C(F)(F)F)cc2)CC1` (configuration not stated), the results for the “% Inhibition” value in the series with Onchocerca ochengi [1], with Schistosoma mansoni and in the series with Onchocerca ochengi [4] were 100%, 25% and 100%, respectively. For the same compound, the IC50 with Plasmodium falciparum K1 was determined as 0.869 µg/mL (≈ 2.53 µM); in series [2], 0.333 µg/mL (≈ 0.971 µM); in series [3], 8.41 µg/mL (≈ 24.5 µM); in the series on Trypanosoma cruzi it was 3.26 µg/mL (≈ 9.49 µM); in the series with Leishmania infantum it was 3.33 µg/mL (≈ 9.71 µM).
Consider `Cc1cccc(NC(=O)Cn2nc(C(C)C)c3cnn(-c4ccccc4C)c3c2=O)c1`, for which the “% Inhibition” value is reported as 0% with Onchocerca ochengi [1], 0% with Schistosoma mansoni and 100% in the series with Onchocerca ochengi [4]. In addition, the concentration for half-maximal inhibition (IC50) (in the series with Plasmodium falciparum K1; in series [2]; in series [3]; in the series on Trypanosoma cruzi; in the series with Leishmania infantum) was more than 12.5 µg/mL throughout.
`O=C(CC1CCCC1)Nc1nc(CSCc2ccc(F)cc2)cs1`: the “% Inhibition” value in the series with Onchocerca ochengi [1] came out at 0%; in the series with Schistosoma mansoni, 0%; in the series with Onchocerca ochengi [4], 100%. Also, the IC50 in the series on Plasmodium falciparum K1 was 3.04 µg/mL (≈ 8.35 µM); in series [2], 3.5 µg/mL (≈ 9.6 µM); in series [3], more than 10.9 µg/mL; with Trypanosoma cruzi, 2.43 µg/mL (≈ 6.67 µM); with Leishmania infantum, more than 10.9 µg/mL.
Turning to `C=CCN1C(=O)C(C)(C)COc2ccc(NS(=O)(=O)c3ccc4c(c3)OCCO4)cc21`, the “% Inhibition” value with Onchocerca ochengi [1] is reported as 0%; in the series on Schistosoma mansoni it was 0%; with Onchocerca ochengi [4], 100%. The IC50 (with Plasmodium falciparum K1; in series [2]; in series [3]; with Trypanosoma cruzi; in the series on Leishmania infantum) was more than 13.3 µg/mL in each case.
Consider `O=C(CC1CCCCN1S(=O)(=O)c1ccc(Cl)cc1)Nc1ccc2c(c1)OCO2` (configuration not stated), for which the “% Inhibition” value with Onchocerca ochengi [1], in the series with Schistosoma mansoni and in the series with Onchocerca ochengi [4] was 0% each time. Also, the 50% inhibitory concentration (IC50) was more than 13.1 µg/mL with Plasmodium falciparum K1; 4.24 µg/mL (≈ 9.71 µM) in series [2]; more than 13.1 µg/mL in series [3]; 0.789 µg/mL (≈ 1.81 µM) in the series on Trypanosoma cruzi; more than 13.1 µg/mL in the series on Leishmania infantum.
Turning to `O=C(c1ccco1)N1CCN(c2ccc(-c3cccs3)nn2)CC1`, the results for the “% Inhibition” value in the series with Onchocerca ochengi [1], in the series on Schistosoma mansoni and in the series with Onchocerca ochengi [4] were 0%, 0% and 100%, respectively. Moreover, the IC50 was 5.12 µg/mL (≈ 15 µM) in the series with Plasmodium falciparum K1; more than 10.2 µg/mL in series [2]; more than 10.2 µg/mL in series [3]; more than 10.2 µg/mL with Trypanosoma cruzi; more than 10.2 µg/mL in the series on Leishmania infantum.
In the case of `O=C(CSc1ncc(-c2ccccc2)[nH]1)N1CCCc2ccccc21`, the “% Inhibition” value with Onchocerca ochengi [1] is recorded as 0%; in the series on Schistosoma mansoni it was 0%; with Onchocerca ochengi [4] it was 100%. Also, the half-inhibitory concentration (IC50) (in the series with Plasmodium falciparum K1; in series [2]; in series [3]; with Trypanosoma cruzi; in the series with Leishmania infantum) was more than 10.5 µg/mL throughout.
On to `Cc1ccc(Cl)cc1S(=O)(=O)Nc1ccc2c(c1)NC(=O)C(C)(C)CO2`, for which the “% Inhibition” value with Onchocerca ochengi [1] was 0%; in the series with Schistosoma mansoni, 0%; with Onchocerca ochengi [4], 100%. Moreover, the IC50 in the series on Plasmodium falciparum K1 was more than 11.8 µg/mL; in series [2], 3.89 µg/mL (≈ 9.85 µM); in series [3], more than 11.8 µg/mL; in the series with Trypanosoma cruzi, 3.95 µg/mL (≈ 10 µM); in the series with Leishmania infantum, more than 11.8 µg/mL.
In the case of `O=C(Nc1nc(-c2ccncc2)cs1)C1CCCN(S(=O)(=O)c2cccs2)C1` (configuration not stated), the “% Inhibition” value in the series with Onchocerca ochengi [1] is 0%; in the series with Schistosoma mansoni it was 0%; in the series on Onchocerca ochengi [4], 50%. Also, the IC50 is more than 13 µg/mL in the series with Plasmodium falciparum K1; 4.33 µg/mL (≈ 9.95 µM) in series [2]; 9.25 µg/mL (≈ 21.3 µM) in series [3]; 0.534 µg/mL (≈ 1.23 µM) with Trypanosoma cruzi; more than 13 µg/mL in the series on Leishmania infantum.
`Cc1ccc(S(=O)(=O)N2CCCCC2CC(=O)Nc2ccc(Cl)cc2)cc1` (configuration not stated): the “% Inhibition” value in the series on Onchocerca ochengi [1], in the series on Schistosoma mansoni and in the series with Onchocerca ochengi [4] was 0% in each case. For the same compound, the IC50 in the series with Plasmodium falciparum K1 was more than 12.2 µg/mL; in series [2], 5.79 µg/mL (≈ 14.2 µM); in series [3] it was more than 12.2 µg/mL; with Trypanosoma cruzi, 0.421 µg/mL (≈ 1.03 µM); with Leishmania infantum it was more than 12.2 µg/mL.
